Results published in article PMC2735501 (Journal of medicinal chemistry, 2009).

How the values were obtained:
[1] = tested on: IL-5 production; experiment: IL-5 production by OVA stimulated mouse splenocytes; assay type: cell-based; settings: pure compounds or fractions
In short: (§1)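 Female Balb-C mice (6–8 weeks) were immunized s.c. weekly for four weeks with 25 µg OVA adsorbed to 1 mg alum in 200 µl PBS. Splenocytes were strained and resuspended at 1.3×10^6 cells/mL in RPMI-1640, then given test material in DMSO plus OVA. Replicate control wells held DMSO or DMSO+OVA. Supernatant cytokines were read by sandwich ELISA at 450 nm against standards in each replicate assay. Viability was checked by trypan blue count.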

[2] = tested on: cytokine production by OVA stimulated splenocytes; experiment: Mouse splenocyte cytokine assay; assay type: cell-based; settings: for inhibiting TH2 cytokine production compared with dexamethasone (in words): IL-5, IL-13, 10 nM (Figure 9)
In short: as §1

| SMILES | suppression of IL-5 production (in words) [1] | suppression of cytokine production by OVA stimulated splenocytes (in words) [2] | inhibiting TH2 cytokine production compared with dexamethasone (in words) [2] |
| --- | --- | --- | --- |
| C[C@@H]1OC(=O)[C@@H](NC(=O)c2cccc(NC=O)c2O)[C@@H](C)OC(=O)[C@H](Cc2ccccc2)[C@H]1O [compound 10] | low micromolar | low micromolar | – |
| CC(C)C(=O)O[C@H]1[C@H](C)OC(=O)[C@@H](NC(=O)c2cccc(NC=O)c2O)[C@@H](C)OC(=O)[C@@H]1Cc1ccccc1 [compound 2] | – | – | as effective as dexamethasone |
| CCCCCC[C@H]1C(=O)O[C@H](C)[C@H](NC(=O)c2cccc(NC=O)c2O)C(=O)O[C@@H](C)[C@@H]1OC(=O)c1ccccc1 [compound 7] | – | – | as effective as dexamethasone |
